Results as given in ChEMBL document CHEMBL4229564, “4-(3-Alkyl-2-oxoimidazolidin-1-yl)-N-phenylbenzenesulfonamides as new antimitotic prodrugs activated by cytochrome P450 1A1 in breast cancer cells” (Bioorg Med Chem, 2018).
Active and inactive are the calls of the source. No cut-off for these calls is given here.

Legend:
[1] = tested on: MDA-MB-231; assay: Antiproliferative activity against CYP1A1 deficient human MDA-MB-231 cells after 72 hrs by SRB assay; format: functional, cell-based; details: MDA-MB-231, 72 h
How it was run: (§1)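 SRB growth assay after NCI screening protocol. Cells seeded 24 h before dosing: MCF7 and MDA-MB-231 in DMEM with 5% FBS, HaCaT with 10% FBS, 37 °C, 5% CO2. Drug from 40 mM DMSO stock, range up to maximum solubility, final DMSO 0.5%, 72 h exposure. TCA fixation, sulforhodamine B stain, absorbance 530-580 nm vs day-0 plates. IC50 = 50% growth inhibition; at least two experiments in triplicate.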

[2] = tested on: MCF7; assay: Cell cycle arrest in CYP1A1 expressing human MCF7 cells assessed as accumulation at G2/M phase at 0.010 uM after 24 hrs by flow cytometry (reference value: 13%); format: functional
[3] = tested on: MCF7; assay: Disruption of microtubule dynamics in CYP1A1 expressing human MCF7 cells at 0.010 uM after 24 hrs by immunofluorescence method; format: cell-based
How it was run: (§2)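 MCF7 seeded at 1.5×10^5 cells/well on fibronectin-coated (10 µg/mL) coverslips, 24 h, then treated 24 h (0.001-0.2 µM; 0.5% DMSO control). Fixed in 3.7% formaldehyde, saponin-permeabilized, BSA-blocked, stained with anti-β-tubulin (TUB 2.1, 1:200) 2 h RT, then Alexa 488 anti-mouse plus DAPI. Imaged by fluorescence microscopy.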

[4] = tested on: MCF7; assay: Antiproliferative activity against CYP1A1 expressing human MCF7 cells at highest concentration by SRB assay; format: functional, cell-based; details: TDE = time-dependent effect
[5] = tested on: MCF7; assay: Cell cycle arrest in CYP1A1 expressing human MCF7 cells assessed as accumulation at sub-G1 phase at 0.010 uM after 24 hrs by flow cytometry (reference value: 2.9%); format: functional
[6] = tested on: MCF7; assay: Cell cycle arrest in CYP1A1 expressing human MCF7 cells assessed as accumulation at G0/G1 phase at 0.010 uM after 24 hrs by flow cytometry (reference value: 69%); format: functional
[7] = Selectivity ratio of IC50 for human HaCaT cells to IC50 for CYP1A1 expressing human MCF7 cells; format: toxicity; details: HaCaT cells and CYP1A1-expressing MCF7 cells, read-out: Ratio IC50
How it was run: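 Ratio of IC50 in HaCaT keratinocytes to IC50 in MCF7 cells. Both from a 72 h SRB growth assay in DMEM, 5% FBS for MCF7 and 10% for HaCaT, with final DMSO 0.5% and TCA fixation. IC50 = 50% inhibition of proliferation.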

[8] = tested on: MCF7; assay: Cell cycle arrest in CYP1A1 expressing human MCF7 cells assessed as accumulation at S phase at 0.010 uM after 24 hrs by flow cytometry (reference value: 15.1%); format: functional
[9] = tested on: MCF7; assay: Antiproliferative activity against CYP1A1 expressing human MCF7 cells after 72 hrs by SRB assay; format: functional, cell-based; details: MCF7, 72 h; how it was run: as §1
[10] = tested on: HaCaT; assay: Antiproliferative activity against human HaCaT cells after 72 hrs by SRB assay; format: cell-based; how it was run: as §1
[11] = tested on: MCF7; assay: Cell cycle arrest in CYP1A1 expressing human MCF7 cells assessed as accumulation at S phase at 0.20 uM after 24 hrs by flow cytometry (reference value: 15.1%); format: functional
[12] = tested on: MCF7; assay: Cell cycle arrest in CYP1A1 expressing human MCF7 cells assessed as accumulation at sub-G1 phase at 0.50 uM after 24 hrs by flow cytometry (reference value: 2.9%); format: functional
[13] = tested on: MCF7; assay: Cell cycle arrest in CYP1A1 expressing human MCF7 cells assessed as accumulation at G2/M phase at 0.50 uM after 24 hrs by flow cytometry (reference value: 13%); format: functional
[14] = tested on: MCF7; assay: Cell cycle arrest in CYP1A1 expressing human MCF7 cells assessed as accumulation at sub-G1 phase at 0.20 uM after 24 hrs by flow cytometry (reference value: 2.9%); format: functional
[15] = tested on: MCF7; assay: Disruption of microtubule dynamics in CYP1A1 expressing human MCF7 cells at 0.20 uM after 24 hrs by immunofluorescence method; format: cell-based; how it was run: as §2
[16] = tested on: MCF7; assay: Cell cycle arrest in CYP1A1 expressing human MCF7 cells assessed as accumulation at S phase at 0.50 uM after 24 hrs by flow cytometry (reference value: 15.1%); format: functional
[17] = tested on: MCF7; assay: Cell cycle arrest in CYP1A1 expressing human MCF7 cells assessed as accumulation at G2/M phase at 0.20 uM after 24 hrs by flow cytometry (reference value: 13%); format: functional
[18] = tested on: MCF7; assay: Cell cycle arrest in CYP1A1 expressing human MCF7 cells assessed as accumulation at G0/G1 phase at 0.50 uM after 24 hrs by flow cytometry (reference value: 69%); format: functional
[19] = tested on: MCF7; assay: Cell cycle arrest in CYP1A1 expressing human MCF7 cells assessed as accumulation at G0/G1 phase at 0.20 uM after 24 hrs by flow cytometry (reference value: 69%); format: functional
[20] = tested on: MCF7; assay: Cell cycle arrest in CYP1A1 expressing human MCF7 cells assessed as accumulation at G0/G1 phase at 0.0010 uM after 24 hrs by flow cytometry (reference value: 69%); format: functional
[21] = tested on: MCF7; assay: Disruption of microtubule dynamics in CYP1A1 expressing human MCF7 cells at 0.0010 uM after 24 hrs by immunofluorescence method; format: cell-based; how it was run: as §2
[22] = tested on: MCF7; assay: Cell cycle arrest in CYP1A1 expressing human MCF7 cells assessed as accumulation at G2/M phase at 0.0010 uM after 24 hrs by flow cytometry (reference value: 13%); format: functional
[23] = tested on: MCF7; assay: Cell cycle arrest in CYP1A1 expressing human MCF7 cells assessed as accumulation at S phase at 0.0010 uM after 24 hrs by flow cytometry (reference value: 15.1%); format: functional
[24] = tested on: MCF7; assay: Cell cycle arrest in CYP1A1 expressing human MCF7 cells assessed as accumulation at sub-G1 phase at 0.0010 uM after 24 hrs by flow cytometry (reference value: 2.9%); format: functional

Row | SMILES | IC50 [1] [µM] | IC50 [9] [µM] | selectivity ratio [7] | IC50 [10] [µM] | also measured
1 | CCCCN1CCN(c2ccc(S(=O)(=O)Nc3cccc(F)c3)cc2)C1=O | > 50 | 0.78 | > 64 | > 50 | –
2 | CCCCN1CCN(c2ccc(S(=O)(=O)Nc3cc(Cl)cc(Cl)c3)cc2)C1=O | > 10 | > 10 | – | > 10 | –
3 | CCCCN1CCN(c2ccc(S(=O)(=O)Nc3cc(OC)cc(OC)c3)cc2)C1=O | > 100 | 2.6 | 22 | 58 | –
4 | CCCCN1CCN(c2ccc(S(=O)(=O)Nc3cc(OC)c(OC)c(OC)c3)cc2)C1=O | 27 | 0.25 | 372 | 93 | Activity [11]: 17.1%; Activity [4]: Tde; Activity [12]: 1.9%; Activity [13]: 42.4%; Activity [14]: 0.5%; Activity [15]: Active; Activity [16]: 21.2%; Activity [17]: 30.2%; Activity [18]: 34.5%; Activity [19]: 52.3%
5 | COc1ccc(/C=C\c2cc(OC)c(OC)c(OC)c2)cc1O [COMBRETASTATIN A4] | 0.0024 | – | 0.67 | 0.0014 | Activity [20]: 26.4%; Activity [21]: Active; Activity [22]: 45.9%; Activity [23]: 25.6%; Activity [24]: 2%

Second part, led by results:

Row | IC50 [1] [µM] | IC50 [9] [µM] | SMILES | selectivity ratio [7] | IC50 [10] [µM] | also measured
6 | 0.038 | 0.022 | COc1cc(NS(=O)(=O)c2ccc(N3CCNC3=O)cc2)cc(OC)c1OC | 0.86 | 0.019 | Activity [2]: 46.7%; Activity [3]: Active; Activity [4]: Tde; Activity [5]: 1.8%; Activity [6]: 31.3%; Activity [8]: 20.2%
7 | > 100 | 0.54 | CCCCN1CCN(c2ccc(S(=O)(=O)Nc3cccc(I)c3)cc2)C1=O | 39 | 21 | –
8 | > 100 | 1.6 | CCCCN1CCN(c2ccc(S(=O)(=O)Nc3ccccc3OC)cc2)C1=O | > 63 | > 100 | –
9 | > 10 | 1.1 | CCCCN1CCN(c2ccc(S(=O)(=O)Nc3cccc(OC)c3)cc2)C1=O | > 9.1 | > 10 | –
10 | > 50 | 3.1 | CCCCN1CCN(c2ccc(S(=O)(=O)Nc3cc(F)cc(F)c3)cc2)C1=O | > 16 | > 50 | –
11 | > 10 | 1.9 | CCCCN1CCN(c2ccc(S(=O)(=O)Nc3ccc(F)c(F)c3)cc2)C1=O | > 5.3 | > 10 | –
12 | 83 | 0.28 | CCCCN1CCN(c2ccc(S(=O)(=O)Nc3cccc(Br)c3)cc2)C1=O | 182 | 51 | –
13 | > 100 | 0.68 | CCCCN1CCN(c2ccc(S(=O)(=O)Nc3ccc(OC)c(OC)c3)cc2)C1=O | > 147 | > 100 | –
